Measured values published in ChEMBL document CHEMBL5625189, “Discovery of new diaryl ether inhibitors against Mycobacterium tuberculosis targeting the minor portal of InhA” (Eur J Med Chem, 2023).
Activity calls are given as the source filed them. The calls are words filed in the database; no cut-off is given here.

Key:
[1] = target: T1, Enoyl-[acyl-carrier-protein] reductase [NADH] (Mycobacterium tuberculosis, UniProt P9WGR1); assay: Inhibition of his6-tagged Mycobacterium tuberculosis InhA using trans-2-dodecenoyl-coenzyme as substrate in presence of […]
T1 sequence (P9WGR1 whole entry): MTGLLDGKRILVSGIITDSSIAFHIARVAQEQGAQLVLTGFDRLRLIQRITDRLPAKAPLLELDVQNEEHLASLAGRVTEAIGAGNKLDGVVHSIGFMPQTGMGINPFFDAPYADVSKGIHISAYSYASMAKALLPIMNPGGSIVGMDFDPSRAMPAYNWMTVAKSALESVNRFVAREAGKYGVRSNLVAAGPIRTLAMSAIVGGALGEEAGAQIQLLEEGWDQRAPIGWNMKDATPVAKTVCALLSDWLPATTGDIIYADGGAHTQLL

[2] = system: Mycobacterium tuberculosis; assay: Antimycobacterial activity against Mycobacterium tuberculosis H37Rv assessed as reduction in microbial growth incubated for 6 days by broth dilution method; assay type: functional; conditions: 144 h, time 6 day
Procedure, shortened: (§1)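 Mtb H37Rv pellicle cells dispersed with glass beads in 7H9-0.2% glycerol, clumps removed by low-speed spin; twofold serial dilutions (DMSO stocks 1 or 10 mM) in 7H9, inoculum OD600 0.1; 6 days at 37 °C, then MTT added, 1 day more; SDS solubilisation, OD 570 nm; MIC = lowest concentration inhibiting growth, ≥3 independent experiments.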

[3] = target: T2, Enoyl-[acyl-carrier-protein] reductase [NADH] (Mycobacterium tuberculosis) (UniProt P9WGR1); assay: Inhibition of his6-tagged Mycobacterium tuberculosis InhA using trans-2-dodecenoyl-coenzyme as substrate at 200 uM in presence of […] relative to control
T2 sequence (whole entry): T1 sequence (P9WGR1 whole entry)

[4] = target: T2, Enoyl-[acyl-carrier-protein] reductase [NADH] (Mycobacterium tuberculosis); assay: Inhibition of his6-tagged Mycobacterium tuberculosis InhA using trans-2-dodecenoyl-coenzyme as substrate at 500 uM in presence of […] relative to control
[5] = target: T2, Enoyl-[acyl-carrier-protein] reductase [NADH] (Mycobacterium tuberculosis); assay: Inhibition of his6-tagged Mycobacterium tuberculosis InhA using trans-2-dodecenoyl-coenzyme as substrate at 100 uM in presence of […] relative to control
[6] = Selectivity index, ratio of IC50 for cytotoxicity against human HCT-116 cells assessed as inhibition of cell growth to MIC for antimycobacterial activity against Mycobacterium tuberculosis H37Rv assessed as reduction in microbial growth; assay type: toxicity, cell-based
Procedure, shortened: (§2)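 Selectivity index: IC50 on each human cell line (72 h SRB assay) divided by MIC against Mtb H37Rv (MTT microassay).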

[7] = Selectivity index, ratio of IC50 for cytotoxicity against human HepG2 cells assessed as inhibition of cell growth to MIC for antimycobacterial activity against Mycobacterium tuberculosis H37Rv assessed as reduction in microbial growth; assay type: toxicity, cell-based; procedure, shortened: as §2
[8] = target: T2, Enoyl-[acyl-carrier-protein] reductase [NADH] (Mycobacterium tuberculosis); assay: Inhibition of his6-tagged Mycobacterium tuberculosis InhA using trans-2-dodecenoyl-coenzyme as substrate at 50 uM in presence of […] relative to control
[9] = target: T2, Enoyl-[acyl-carrier-protein] reductase [NADH] (Mycobacterium tuberculosis); assay: Inhibition of his6-tagged Mycobacterium tuberculosis InhA using trans-2-dodecenoyl-coenzyme as substrate at 10 uM in presence of […] relative to control
HCT-116 = assay: Cytotoxicity against human HCT-116 cells assessed as inhibition of cell growth incubated for 72 hrs by SRB assay; assay type: functional, cell-based; conditions: HCT-116, 72 h
Procedure, shortened: (§3)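 Seeded 24 h before dosing (HCT116 1500, CACO2 2500, HepG2 9000, WI38hTERT 3500 cells/well); HCT116 in DMEM high-glucose, others in MEM, 10% FBS (20% for CACO2); serial 2-fold dilutions for 72 h at 37 °C, 5% CO2; SRB staining, OD 490 nm; background-subtracted, normalized to untreated; duplicate points, ≥3 independent experiments; IC50 by four-parameter logistic fit.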

Caco-2 = assay: Cytotoxicity against human Caco-2 cells assessed as inhibition of cell growth incubated for 72 hrs by SRB assay; assay type: functional, cell-based; conditions: Caco-2, 72 h; procedure, shortened: as §3
HepG2 = assay: Cytotoxicity against human HepG2 cells assessed as inhibition of cell growth incubated for 72 hrs by SRB assay; assay type: functional, cell-based; conditions: HepG2, 72 h; procedure, shortened: as §3
WI-38 = assay: Cytotoxicity against human WI-38 cells assessed as inhibition of cell growth incubated for 72 hrs by SRB assay; assay type: functional, cell-based; conditions: WI-38, 72 h; procedure, shortened: as §3
[10] = Selectivity index, ratio of IC50 for cytotoxicity against human Caco-2 cells assessed as inhibition of cell growth to MIC for antimycobacterial activity against Mycobacterium tuberculosis H37Rv assessed as reduction in microbial growth; assay type: toxicity, cell-based; procedure, shortened: as §2
[11] = Selectivity index, ratio of IC50 for cytotoxicity against human WI-38 cells assessed as inhibition of cell growth to MIC for antimycobacterial activity against Mycobacterium tuberculosis H37Rv assessed as reduction in microbial growth; assay type: toxicity, cell-based; procedure, shortened: as §2
[12] = target: T1, Enoyl-[acyl-carrier-protein] reductase [NADH]; assay: Inhibition of Mycobacterium tuberculosis H37Rv InhA using trans-2-dodecenoyl-coenzyme A as substrate in presence of NADH
[13] = system: Mycobacterium tuberculosis; assay: Antimycobacterial activity against Mycobacterium tuberculosis H37Rv assessed as reduction in microbial growth; assay type: functional; procedure, shortened: as §1

## CCN(CC)c1ccc2cc(C(=O)NCc3cn(Cc4ccc(Oc5ccccc5)c(O)c4)nn3)c(=O)oc2c1
[1]; read-out: IC50
  IC50: 3550 nM
[2]
  MIC: > 54 µg/mL

## C#CCOc1ccc2c(C)cc(=O)oc2c1
[3]
  inhibition: 37%
[4]
  inhibition: 90%

## [N-]=[N+]=NCc1ccc(Oc2ccccc2)c(O)c1
[1]; read-out: IC50
  IC50: 843 nM

## O=C(O)c1cn(C2CC2)c2cc(N3CCNCC3)c(F)cc2c1=O [CIPROFLOXACIN]
[1]
  IC50: Not Active
[2]
  MIC: 0.8 µg/mL

## C#CCNC(=O)c1cc2ccccc2oc1=O
[3]
  inhibition: inactive

## Cc1cc(=O)oc2cc(OCc3cnnn3Cc3ccc(Oc4ccccc4)c(O)c3)ccc12
[1]; read-out: IC50
  IC50: 510 nM

## CN(C)S(=O)(=O)c1ccc(NCc2cn(Cc3ccc(Oc4ccccc4)c(O)c3)nn2)c2nonc12
[1]; read-out: IC50
  IC50: 733 nM
[2]
  MIC: > 52 µg/mL

## C#CCOc1ccc2ccc(=O)oc2c1
[3]
  inhibition: 99%
[5]
  inhibition: 30%

## COc1cccc2cc(C(=O)NCc3cn(Cc4ccc(Oc5ccccc5)c(O)c4)nn3)c(=O)oc12
[1]; read-out: IC50
  IC50: 740 nM
[2]
  MIC: 5 µg/mL

## O=C(NCc1cn(Cc2ccc(Oc3ccccc3)c(O)c2)nn1)c1cc2cc(O)ccc2oc1=O
[1]; read-out: IC50
  IC50: 844 nM
[2]
  MIC: > 4.8 µg/mL

## CCCCCCc1ccc(Oc2ccc(Cn3cc(CNc4ccc([N+](=O)[O-])c5nonc45)nn3)cc2)c(O)c1
[6]
  selectivity ratio: 3.5
[7]
  selectivity ratio: 10.8
[8]
  inhibition: 32.3%
[9]
  inhibition: 11.4%
[2]
  MIC: 1.4 µg/mL
HCT-116
  IC50: 8700 nM
Caco-2
  IC50: 26100 nM
HepG2
  IC50: 26900 nM
WI-38
  IC50: 52900 nM
[10]
  selectivity ratio: 10.5
[11]
  selectivity ratio: 21.2

## O=c1ccc2ccc(OCc3cnnn3Cc3ccc(Oc4ccccc4)c(O)c3)cc2o1
[1]; read-out: IC50
  IC50: 630 nM

## C#CCNC(=O)c1cc2ccc(N(CC)CC)cc2oc1=O
[4]
  inhibition: 10%

## CCN(CC)c1ccc2c(OCc3cn(Cc4ccc(Oc5ccccc5)c(O)c4)nn3)cc(=O)oc2c1
[6]
  selectivity ratio: 0.4
[7]
  selectivity ratio: 1.3
[1]; read-out: IC50
  IC50: 54 nM
[2]
  MIC: 0.7 µg/mL
HCT-116
  IC50: 530 nM
Caco-2
  IC50: 1100 nM
HepG2
  IC50: 1600 nM
WI-38
  IC50: 600 nM
[10]
  selectivity ratio: 0.9
[11]
  selectivity ratio: 0.5

## C#CCOc1cc(=O)oc2ccccc12
[4]
  inhibition: inactive

## Oc1cc2ccc1Oc1ccc(cc1)CCc1ccc(c(O)c1)Oc1ccc(cc1)CC2
[12]
  IC50: 4700 nM

## O=c1ccc2ccc(OCc3cn(Cc4ccc(Oc5ccccc5)c(O)c4)nn3)cc2o1
[1]; read-out: IC50
  IC50: 163 nM
[2]
  MIC: 2.2 µg/mL

## O=c1ccc2ccc(OCc3cn(Cc4ccc(Oc5ccccc5O)cc4)nn3)cc2o1
[8]
  inhibition: 10%
[2]
  MIC: 2.2 µg/mL

## Cc1cc(=O)oc2cc(OCc3cn(Cc4ccc(Oc5ccccc5)c(O)c4)nn3)ccc12
[6]
  selectivity ratio: 19.1
[7]
  selectivity ratio: 24.8
[1]; read-out: IC50
  IC50: 205 nM
[2]
  MIC: 0.6 µg/mL
HCT-116
  IC50: 23900 nM
Caco-2
  IC50: 25000 nM
HepG2
  IC50: 31000 nM
WI-38
  IC50: > 100000 nM
[10]
  selectivity ratio: 20
[11]
  selectivity ratio: > 80

## O=[N+]([O-])c1ccc(NCc2cn(Cc3ccc(Oc4ccccc4)c(O)c3)nn2)c2nonc12
[1]; read-out: IC50
  IC50: 459 nM
[2]
  MIC: 4.6 µg/mL

## O=C(NCc1cn(Cc2ccc(Oc3ccccc3)c(O)c2)nn1)c1cc2ccccc2oc1=O
[1]; read-out: IC50
  IC50: 598 nM
[2]
  MIC: 4.7 µg/mL

## O=c1cc(OCc2cn(Cc3ccc(Oc4ccccc4)c(O)c3)nn2)c2ccccc2o1
[1]; read-out: IC50
  IC50: 181 nM
[2]
  MIC: 2.2 µg/mL

## CCCCCCc1ccc(Oc2ccc(Cn3cc(CNC(=O)c4cc5ccc(N(CC)CC)cc5oc4=O)nn3)cc2)c(O)c1
[8]
  inhibition: 53.7%
[9]
  inhibition: 31.5%
[2]
  MIC: > 60 µg/mL

## COc1ccc2cc(C(=O)NCc3cn(Cc4ccc(Oc5ccccc5)c(O)c4)nn3)c(=O)oc2c1
[1]; read-out: IC50
  IC50: 345 nM
[2]
  MIC: > 5 µg/mL

## CCCCCCCCc1ccc(Oc2ccccc2)c(O)c1
[13]
  MIC: 6.4 µM
